Hits are enriched below; roughly 2% of the tested compounds scored in any of these assays.
GAA850 FXN act: frataxin GAA850 promoter activation; HEK293 lucGAA850 FXN promoter luciferase reporter, 24 h; percent of 10 µM SAHA response; activation, % at 6 µM; hit rate 0.56% among 360,000; AID 540364;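 active = activation above the average of all compounds screened plus 3 SD, cutoff fixed separately per campaign, cut at about 7.5% in these data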
NR2E3 ag-1: activates human NR2E3 receptor; hit rate 0.35% among 360,000; inhibition of corepressor binding, % at 3.98 µM; CHO-S Gal4-NCOR/VP16-NR2E3 two-hybrid, luciferase; AID 602229;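 active = inhibition above the mean of all tested compounds plus 3 SD, cut at about 70% in these data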;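 note: higher means lower luciferase signal from less NR2E3 corepressor binding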
Target sequence (Q9Y5X4 whole entry, looked up, the tested form may be a part): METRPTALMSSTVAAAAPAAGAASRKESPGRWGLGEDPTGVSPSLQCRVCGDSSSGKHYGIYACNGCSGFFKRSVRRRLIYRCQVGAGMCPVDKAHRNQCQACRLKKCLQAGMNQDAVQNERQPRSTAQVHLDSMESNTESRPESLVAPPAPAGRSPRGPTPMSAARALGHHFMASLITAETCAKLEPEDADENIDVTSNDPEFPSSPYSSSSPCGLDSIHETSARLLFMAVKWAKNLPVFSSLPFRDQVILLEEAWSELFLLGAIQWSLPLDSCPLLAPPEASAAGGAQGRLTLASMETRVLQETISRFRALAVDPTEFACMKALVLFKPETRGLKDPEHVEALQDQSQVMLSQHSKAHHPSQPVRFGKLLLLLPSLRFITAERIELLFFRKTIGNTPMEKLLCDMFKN
T cell HTS: T cell immune modulators affecting CD8 T cell-vesicle binding; response (vesicle binding), % at 7 µM; 2C CD8+ T cell-vesicle binding, flow cytometry; active compounds read low; hit rate 0.068% among 330,000;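 active = response, share of CD8 T cells binding vesicles, and their 90th percentile fluorescence all below set limits, cut at about 80% in these data, passing the limit was not always enough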;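 note: values below 100% mean blocked vesicle binding to the CD8+ T cells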
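incubation = binding step 1.5 h, 37 °C, antibody labelling 20 min, ice | test system = 2C mouse CD8+ T cells | read-out basis = percent CD8+ FL2 mean versus row control | controls = Peptide-free naked vesicles (low) and QL9 vesicles with 0.7% DMSO vehicle (high) | detection = flow cytometry of vesicle-bound cells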
NR2E3 ag-2: activates human photoreceptor nuclear receptor NR2E3 | Q9Y5X4 | GST-NR2E3/biotin-RetCOR TR-FRET, 1536-well | inhibition of corepressor binding, % at 4.78 µM | hit rate 0.12% among 320,000 | AID 2300;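 active = percent inhibition above the cutoff of mean plus 3 SD of all tested compounds, set per screening campaign, cut at about 20% in these data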
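System: GST-NR2E3 and biotin-RetCOR proteins; probe or stimulus: 7 nM biotin-RetCOR; doses: compound at 4.8 µM, single dose; schedule: Compound–protein incubation for 5 h at 4 °C; detection: time-resolved FRET; read-out: percent inhibition; controls: biotin wells as high control, 0.6% DMSO wells as low control; format: 1536-well plates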
Myeloid diff MLP: compounds promoting myeloid differentiation; ER-HoxA9 myeloid progenitors, lysozyme-GFP differentiation, flow cytometry; calls only at 10 µM; AID 624256; hit rate 1% among 360,000;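 active = normalized GFP-positive differentiation at or above the plate's own cutoff, the solvent-only control mean plus 3 SD; inconclusive = no clear call, values can overlap the other calls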;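 note: cells exposed to compound for four days before flow analysis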
NR2E3 agonist cf: NR2E3 (human) agonism, confirmation | shares compounds with NR2E3 ag-2 | cell-free NR2E3 corepressor release, TR-FRET, 5 h | activation (reported as inhibition), % at 3.98 µM | hit rate 39% among 360 | AID 2379; in the data active = activation above about 20%
PPARg-NCOR2 ctr: releases PPARgamma from NCOR2 in NR2E3 counter-screen. shares compounds with NR2E3 ag-2. TR-FRET PPARg-NCOR2 coregulator interaction, biochemical. inhibition, % at 3.98 µM. hit rate 45% among 360. AID 504787; in the data active = inhibition above about 20%
Of the large screens only hits and unclear results are named; the others gave an inactive call (follow-up assays come after a bar, where shown).

C[C@@H]1CN([C@@H](C)CO)C(=O)CCCn2nncc2CO[C@H]1CN(C)S(=O)(=O)c1ccc(-c2ccccc2)cc1	none (no result: T cell HTS, NR2E3 ag-2)
COC(=O)[C@@H](NC(=O)N1CCN(c2cccc(C(F)(F)F)c2)CC1)C(C)C	none
COc1cccc2cc(C(=O)C3=C(O)C(=O)N(Cc4ccco4)C3c3cccnc3)oc12 (stereo not given)	NR2E3 ag-2 28.1 | NR2E3 agonist cf 19.7 | PPARg-NCOR2 ctr 23.8
C[C@@H]1C2CC(C/C2=N\NC(=O)c2ccncc2)C1(C)C (stereo not given in full)	none
COc1ccc(NC(=O)C2CCCC2)cc1	none
O=C(O)CCCC[C@@H]1SC[C@@H]2NC(=O)N[C@@H]21	NR2E3 ag-2 93 | NR2E3 agonist cf 94 | PPARg-NCOR2 ctr 94
CN(CC(=O)Nc1ccc(N2CCOCC2)cc1)C(=O)c1cc2c(s1)CCCC2	none
CN(CCCC(=O)NCc1ccco1)S(=O)(=O)c1ccccc1	Myeloid diff MLP active
O=C(O)CC(C(=O)O)N1C(=O)/C(=C/C=C/c2ccco2)SC1=S (stereo not given)	NR2E3 ag-2 39.0 | NR2E3 agonist cf 35.6 | PPARg-NCOR2 ctr inactive
CN(C)c1ccc(C=Cc2cnccn2)cc1	none (no result: T cell HTS, NR2E3 ag-2)
COC(=O)CCC(=O)NN1C(=O)c2ccccc2C1=O	none
Cc1c(Br)c(=O)oc2c(C)c(O)ccc12	NR2E3 ag-2 21.4 | NR2E3 agonist cf inactive | PPARg-NCOR2 ctr inactive
CC[C@@]1(O)C(=O)OCc2c1cc1n(c2=O)Cc2cc3c(CN(C)C)c(O)ccc3nc2-1	Myeloid diff MLP inconclusive
Cn1cc(Cl)c(-c2n[nH]c(=S)n2-c2ccc(F)cc2)n1	NR2E3 ag-2 20 | NR2E3 agonist cf inactive | PPARg-NCOR2 ctr inactive
CCc1cccc(NC(=O)CCCCCC2NC(=O)NC2C)c1 (stereo not given)	NR2E3 ag-2 86.0 | NR2E3 agonist cf 90.3 | PPARg-NCOR2 ctr 91.7
O=C(NC12CC3CC(CC(C3)C1)C2)c1ccc(N2CCNCC2)c([N+](=O)[O-])c1	Myeloid diff MLP active
CCC(=O)N1CCC1(C)C(=O)Nc1ccc2c(c1)OCO2 (stereo not given)	none (no result: T cell HTS, NR2E3 ag-2)
Cc1cccc(C)c1NC(=O)CSc1nc(COc2ccccc2)nc2ccccc12	none
CCN(C(=O)COC(=O)COc1ccc(Cl)c(C)c1)C1CCS(=O)(=O)C1 (stereo not given)	none
Cc1ccc(C(=O)C2=C(O)C(=O)N(CCCn3ccnc3)C2c2ccc(OC(C)C)cc2)o1 (stereo not given)	NR2E3 ag-2 28.5 | NR2E3 agonist cf inactive | PPARg-NCOR2 ctr inactive
CN1/C(=C\C=N\NC(=O)c2ccc(O)cc2)C(C)(C)c2ccccc21	Myeloid diff MLP active
CN1/C(=C\C(=O)C(F)F)C(C)(C)c2ccccc21	none
COc1cccc(CNC(=O)COC(=O)/C(C#N)=C/c2ccc(N(C)C)cc2)c1	NR2E3 ag-2 30.7 | NR2E3 agonist cf 36.0 | PPARg-NCOR2 ctr 35.5
Cn1c(N)c(C(=O)CSc2nnc(C3CC3)n2N)c(=O)n(C)c1=O	none
CCOC(=O)C1=C(COC(=O)CNS(=O)(=O)c2ccc(C)c(C)c2)NC(=O)NC1C (stereo not given)	none (no result: T cell HTS, NR2E3 ag-2)
CCOc1ccccc1NC(=O)Cn1c(C)cc(COC)c(C#N)c1=O	none
CSc1nc2nc(C)c(C/C=C/c3ccccc3)c(=O)n2[nH]1	none
FC(F)C(F)(F)Oc1cccc(Nc2nccn3c(-c4ccc5ccccc5c4)cnc23)c1	none (no result: T cell HTS, NR2E3 ag-2)
CC1NC(=O)NC1CCCCCC(=O)Nc1ccc(F)c(Cl)c1 (stereo not given)	NR2E3 ag-2 90.0 | NR2E3 agonist cf 88.2 | PPARg-NCOR2 ctr 91.0
Cc1c2cc(O)c(=O)cc-2oc2cc(O)c(O)cc12	NR2E3 ag-2 39.5, Myeloid diff MLP active | NR2E3 agonist cf 20.3 | PPARg-NCOR2 ctr inactive
CC(=O)Nc1ccccc1OCC(=O)NC(C)c1ccccc1 (stereo not given)	none
O=C(O)CCCN1C(=O)/C(=C/C=C/c2ccco2)SC1=S	NR2E3 ag-2 32.4 | NR2E3 agonist cf inactive | PPARg-NCOR2 ctr 20.0
N#CC(=Cc1ccc(O)cc1)C(N)=C(C#N)C#N	NR2E3 ag-2 23 | NR2E3 agonist cf inactive | PPARg-NCOR2 ctr inactive
Cc1ccc(C2C(C(N)=S)=C(N)OC3=C2C(=O)CC(C)(C)C3)cc1 (stereo not given)	NR2E3 ag-2 26.4 | NR2E3 agonist cf inactive | PPARg-NCOR2 ctr 64.8
O=C(O[C@@H]1OC2COC(=O)c3cc(O)c(O)c(O)c3-c3c(cc(O)c(O)c3O)C(=O)O[C@@H]([C@H]1O)[C@@H]2O)c1cc(O)c(O)c(O)c1	NR2E3 ag-2 24.2 | NR2E3 agonist cf inactive | PPARg-NCOR2 ctr inactive
